Test results as given in ChEMBL document CHEMBL1144412, “High affinity central benzodiazepine receptor ligands: synthesis and biological evaluation of a series of phenyltriazolobenzotriazindione derivatives” (J Med Chem, 2005).

Assays:
[1] = molecular target: GABA-A receptor; anion channel; experiment: Displacement of [3H]flumazenil from bovine benzodiazepine receptor GABA-A channel of brain membranes; design: species or system Bos taurus
[2] = molecular target: GABA A receptor alpha-2/beta-2/gamma-2 (Rattus norvegicus, UniProt P18508+P23576+P63138); experiment: Displacement of [3H]flumazenil from rat GABA-A Gamma-aminobutyric acid A receptor alpha-2-beta-2-gamma-2 expressed in HEK293 cells; assay type: cell-based
Sequence of GABA A receptor alpha-2/beta-2/gamma-2 (P18508 whole entry): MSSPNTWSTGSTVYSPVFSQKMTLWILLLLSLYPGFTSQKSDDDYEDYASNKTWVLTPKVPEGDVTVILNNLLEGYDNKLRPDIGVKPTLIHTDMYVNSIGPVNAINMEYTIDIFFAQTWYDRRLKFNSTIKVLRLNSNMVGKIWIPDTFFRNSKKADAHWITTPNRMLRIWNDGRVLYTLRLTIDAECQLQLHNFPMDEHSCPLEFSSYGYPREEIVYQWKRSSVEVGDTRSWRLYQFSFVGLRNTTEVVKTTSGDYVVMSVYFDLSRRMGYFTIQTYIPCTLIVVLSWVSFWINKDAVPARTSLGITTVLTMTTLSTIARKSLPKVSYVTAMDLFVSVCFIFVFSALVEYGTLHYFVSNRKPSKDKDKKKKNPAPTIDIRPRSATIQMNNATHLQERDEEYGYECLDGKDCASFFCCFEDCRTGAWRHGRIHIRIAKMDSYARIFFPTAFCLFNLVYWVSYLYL
Sequence of GABA A receptor alpha-2/beta-2/gamma-2 (P23576 whole entry): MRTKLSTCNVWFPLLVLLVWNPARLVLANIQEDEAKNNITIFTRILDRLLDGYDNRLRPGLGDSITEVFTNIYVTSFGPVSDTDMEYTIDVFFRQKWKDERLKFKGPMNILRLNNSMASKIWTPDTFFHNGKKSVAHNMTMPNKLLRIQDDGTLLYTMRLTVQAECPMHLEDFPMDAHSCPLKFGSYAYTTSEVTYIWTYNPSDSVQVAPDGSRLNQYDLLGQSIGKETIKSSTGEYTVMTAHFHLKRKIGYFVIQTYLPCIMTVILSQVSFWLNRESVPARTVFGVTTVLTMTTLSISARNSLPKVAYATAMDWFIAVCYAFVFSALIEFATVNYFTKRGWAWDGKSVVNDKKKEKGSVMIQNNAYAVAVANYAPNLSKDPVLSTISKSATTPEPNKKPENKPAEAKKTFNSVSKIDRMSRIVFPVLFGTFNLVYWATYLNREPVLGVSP
Sequence of GABA A receptor alpha-2/beta-2/gamma-2 (P63138 whole entry): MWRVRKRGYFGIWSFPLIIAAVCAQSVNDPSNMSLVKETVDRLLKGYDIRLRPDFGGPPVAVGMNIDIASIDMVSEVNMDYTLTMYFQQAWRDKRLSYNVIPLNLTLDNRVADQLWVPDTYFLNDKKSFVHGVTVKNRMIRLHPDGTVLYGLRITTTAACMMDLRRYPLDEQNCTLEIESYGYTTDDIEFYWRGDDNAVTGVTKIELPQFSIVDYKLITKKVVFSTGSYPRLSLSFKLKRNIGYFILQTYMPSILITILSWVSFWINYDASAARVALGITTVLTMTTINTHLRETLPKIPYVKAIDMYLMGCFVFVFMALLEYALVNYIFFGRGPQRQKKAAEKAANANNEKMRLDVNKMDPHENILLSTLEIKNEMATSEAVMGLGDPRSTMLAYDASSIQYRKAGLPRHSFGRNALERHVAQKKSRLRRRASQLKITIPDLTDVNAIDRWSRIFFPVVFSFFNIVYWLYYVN
Method in brief: (§1)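 HEK293 cells stably expressing each rat subtype, grown in DMEM/F-12 with 10% FBS at 37 °C, 5% CO2. Harvested cells were homogenized in 10 mM potassium phosphate pH 7.4 and spun at 48 000g for 30 min at 4 °C. Pellets were washed and resuspended with 100 mM KCl. Ki from three determinations.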

[3] = molecular target: GABA A receptor alpha-5/beta-3/gamma-2 (Rattus norvegicus, UniProt P18508+P19969+P63079); experiment: Displacement of [3H]flumazenil from rat GABA-A Gamma-aminobutyric acid A receptor alpha-5-beta-3-gamma-2 expressed in HEK293 cells; assay type: cell-based
Sequence of GABA A receptor alpha-5/beta-3/gamma-2 (P18508 whole entry): as the sequence (P18508 whole entry) above
Sequence of GABA A receptor alpha-5/beta-3/gamma-2 (P19969 whole entry): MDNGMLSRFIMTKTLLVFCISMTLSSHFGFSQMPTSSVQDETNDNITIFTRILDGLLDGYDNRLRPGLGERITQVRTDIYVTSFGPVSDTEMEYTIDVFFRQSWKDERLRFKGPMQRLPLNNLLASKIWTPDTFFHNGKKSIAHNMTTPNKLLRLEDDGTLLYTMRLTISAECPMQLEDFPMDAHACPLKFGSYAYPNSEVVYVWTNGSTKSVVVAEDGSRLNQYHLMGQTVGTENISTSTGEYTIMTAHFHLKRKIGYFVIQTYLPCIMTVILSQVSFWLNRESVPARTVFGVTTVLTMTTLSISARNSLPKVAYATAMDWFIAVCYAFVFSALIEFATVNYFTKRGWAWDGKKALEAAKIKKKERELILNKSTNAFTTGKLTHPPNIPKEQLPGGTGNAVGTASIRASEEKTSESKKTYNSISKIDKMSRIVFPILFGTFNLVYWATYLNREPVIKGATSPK
Sequence of GABA A receptor alpha-5/beta-3/gamma-2 (P63079 whole entry): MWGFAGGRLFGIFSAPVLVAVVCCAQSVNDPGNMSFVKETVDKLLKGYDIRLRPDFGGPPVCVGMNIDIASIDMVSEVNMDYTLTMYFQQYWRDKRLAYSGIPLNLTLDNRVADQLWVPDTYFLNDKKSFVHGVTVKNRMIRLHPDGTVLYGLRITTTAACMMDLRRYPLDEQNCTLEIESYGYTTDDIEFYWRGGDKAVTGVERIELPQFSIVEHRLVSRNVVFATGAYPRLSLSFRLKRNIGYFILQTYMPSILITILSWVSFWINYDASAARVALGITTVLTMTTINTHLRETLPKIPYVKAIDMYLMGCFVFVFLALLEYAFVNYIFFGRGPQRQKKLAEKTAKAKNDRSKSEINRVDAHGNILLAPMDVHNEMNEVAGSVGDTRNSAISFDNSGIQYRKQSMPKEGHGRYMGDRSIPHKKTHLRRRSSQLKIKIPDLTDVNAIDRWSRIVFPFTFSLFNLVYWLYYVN
Method in brief: as §1, with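 “KCl. Incubated with [3H]flumazenil 1-2 nM and compound 10-9-10-5 M for 1 h at 4 °C. […]” for “KCl.”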

[4] = molecular target: GABA-A receptor; alpha-1/beta-2/gamma-2 (Rattus norvegicus, UniProt P18508+P62813+P63138); experiment: Displacement of [3H]flumazenil from rat GABA-A Gamma-aminobutyric acid A receptor alpha-1-beta-2-gamma-2 expressed in HEK293 cells; assay type: cell-based; method in brief: as §1
Sequence of GABA-A receptor; alpha-1/beta-2/gamma-2 (P18508 whole entry): as the sequence (P18508 whole entry) above
Sequence of GABA-A receptor; alpha-1/beta-2/gamma-2 (P62813 whole entry): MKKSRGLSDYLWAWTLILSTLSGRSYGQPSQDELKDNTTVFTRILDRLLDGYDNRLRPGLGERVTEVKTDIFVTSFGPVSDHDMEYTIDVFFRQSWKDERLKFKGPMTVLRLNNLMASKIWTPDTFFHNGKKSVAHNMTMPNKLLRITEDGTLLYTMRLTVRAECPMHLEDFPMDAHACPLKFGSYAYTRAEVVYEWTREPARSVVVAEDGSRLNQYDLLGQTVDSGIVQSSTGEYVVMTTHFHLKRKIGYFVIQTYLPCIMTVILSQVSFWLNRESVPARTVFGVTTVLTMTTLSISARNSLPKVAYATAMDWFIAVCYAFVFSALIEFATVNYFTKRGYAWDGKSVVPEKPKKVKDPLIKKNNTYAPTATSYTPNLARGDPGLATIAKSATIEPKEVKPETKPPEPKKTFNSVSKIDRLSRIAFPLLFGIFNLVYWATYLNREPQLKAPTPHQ
Sequence of GABA-A receptor; alpha-1/beta-2/gamma-2 (P63138 whole entry): as the sequence (P63138 whole entry) above

Row | SMILES | Ki [1] [µM] | Ki [2] [µM] | Ki [3] [µM] | Ki [4] [µM]
1 | Cc1ccc(-c2nn3c(=O)[nH]c4ccccc4n3c2=O)cc1 | 0.616 | – | – | –
2 | O=c1[nH]c2ccc(Cl)cc2n2c(=O)c(-c3ccc(F)cc3)nn12 | 0.056 | – | – | –
3 | COc1ccc(-c2nn3c(=O)[nH]c4ccc(Cl)cc4n3c2=O)cc1 | 0.006 | 0.018 | 0.00757 | 0.00182
4 | O=c1[nH]c2ccc(Cl)cc2n2c(=O)c(-c3ccc(Cl)cc3)nn12 | 0.038 | – | – | –
5 | COc1ccc(-c2nn3c(=O)[nH]c4ccccc4n3c2=O)cc1OC | > 10 | – | – | –
6 | O=c1[nH]c2ccccc2n2c(=O)c(-c3ccc(F)cc3)nn12 | 0.054 | – | – | –
7 | O=C1CN=C(c2ccccc2Cl)c2cc([N+](=O)[O-])ccc2N1 [CLONAZEPAM] | 0.00085 | – | – | –
8 | O=c1[nH]c2ccc(Cl)cc2n2c(=O)c(-c3ccccc3)nn12 | 0.0028 | 0.0139 | 0.0103 | 0.00174
9 | COc1ccc(-c2nn3c(=O)[nH]c4ccccc4n3c2=O)cc1 | 0.011 | 0.0143 | 0.0172 | 0.00376
10 | O=c1[nH]c2ccccc2n2c(=O)c(-c3ccccc3F)nn12 | > 10 | – | – | –
11 | O=c1[nH]c2ccccc2n2c(=O)c(-c3ccc(Br)cc3)nn12 | 0.224 | – | – | –
12 | O=c1[nH]c2ccccc2n2c(=O)c(-c3ccc(Cl)cc3)nn12 | 0.169 | – | – | –
13 | O=c1[nH]c2ccccc2n2c(=O)c(-c3ccccc3)nn12 | 0.022 | 0.0276 | 0.0241 | 0.00914
14 | Cc1ccc(-c2nn3c(=O)[nH]c4ccc(Cl)cc4n3c2=O)cc1 | 0.185 | – | – | –
